Experimental data as given in publication PMC9217999 (Targeted Oncology, 2022).
Entries after “also recorded” stand apart in the source; their conditions may differ.

Assay: Safety and tolerability in iMATRIX-cobi Phase I/II study
Type: in vivo, human
Method in brief: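 Patients aged 6 months to <30 years with relapsed/refractory solid tumors with MAPK pathway involvement. Oral test compound (20-mg tablet or suspension, with/without food) on Days 1–21 of 28-day cycles. Cumulative weekly weight-based dose rounded to 20 mg, capped at 60 mg/day. Rolling 6 escalation in cohorts of 3–6. Eye exams including OCT at baseline, cycle 1 Days 8/15, and each later cycle Day 1. All dosed patients evaluated.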

[1] = Dose escalation suspension (n = 26)
[2] = Dose escalation tablet (n = 18)

SMILES: O=C(c1ccc(F)c(F)c1Nc1ccc(I)cc1F)N1CC(O)([C@@H]2CCCCN2)C1 [cobimetinib]
- DLTs (events) (0.6 mg/kg suspension): grade 1 chorioretinopathy
- DLTs (events) (1.0 mg/kg tablet): grade 3 headache; also recorded: grade 2 retinal detachment
- DLTs (events) (1.33 mg/kg suspension): grade 4 chorioretinopathy; also recorded: grade 1 serous retinal detachment
- Any treatment-related AE, G1 [1]: 6 (23) n (%)
- Any treatment-related AE, G2 [1]: 12 (46) n (%)
- Any treatment-related AE, G3 [1]: 4 (15) n (%)
- Any treatment-related AE, G4 [1]: 1 (4) n (%)
- Treatment-related AE: ALT increased, G1 [1]: 1 (4) n (%)
- Treatment-related AE: ALT increased, G2 [1]: 0 n (%)
- Treatment-related AE: ALT increased, G3 [1]: 1 (4) n (%)
- Treatment-related AE: ALT increased, G4 [1]: 0 n (%)
- Treatment-related AE: AST increased, G1 [1]: 1 (4) n (%)
- Treatment-related AE: AST increased, G2 [1]: 0 n (%)
- Treatment-related AE: AST increased, G3 [1]: 1 (4) n (%)
- Treatment-related AE: AST increased, G4 [1]: 0 n (%)
- Treatment-related AE: Abdominal pain, G1 [1]: 2 (8) n (%)
- Treatment-related AE: Abdominal pain, G2 [1]: 2 (8) n (%)
- Treatment-related AE: Abdominal pain, G3 [1]: 0 n (%)
- Treatment-related AE: Abdominal pain, G4 [1]: 0 n (%)
- Treatment-related AE: Anemia, G1 [1]: 1 (4) n (%)
- Treatment-related AE: Anemia, G2 [1]: 0 n (%)
- Treatment-related AE: Anemia, G3 [1]: 0 n (%)
- Treatment-related AE: Anemia, G4 [1]: 0 n (%)
- Treatment-related AE: Asthenia, G1 [1]: 0 n (%)
- Treatment-related AE: Asthenia, G2 [1]: 0 n (%)
- Treatment-related AE: Asthenia, G3 [1]: 0 n (%)
- Treatment-related AE: Asthenia, G4 [1]: 0 n (%)
- Treatment-related AE: Blood CPK increased, G1 [1]: 2 (8) n (%)
- Treatment-related AE: Blood CPK increased, G2 [1]: 1 (4) n (%)
- Treatment-related AE: Blood CPK increased, G3 [1]: 1 (4) n (%)
- Treatment-related AE: Blood CPK increased, G4 [1]: 0 n (%)
- Treatment-related AE: Chorioretinopathy, G1 [1]: 1 (4) n (%)
- Treatment-related AE: Chorioretinopathy, G2 [1]: 0 n (%)
- Treatment-related AE: Chorioretinopathy, G3 [1]: 0 n (%)
- Treatment-related AE: Chorioretinopathy, G4 [1]: 1 (4) n (%)
- Treatment-related AE: Constipation, G1 [1]: 1 (4) n (%)
- Treatment-related AE: Constipation, G2 [1]: 0 n (%)
- Treatment-related AE: Constipation, G3 [1]: 0 n (%)
- Treatment-related AE: Constipation, G4 [1]: 0 n (%)
- Treatment-related AE: Decreased appetite, G1 [1]: 2 (8) n (%)
- Treatment-related AE: Decreased appetite, G2 [1]: 0 n (%)
- Treatment-related AE: Decreased appetite, G3 [1]: 0 n (%)
- Treatment-related AE: Decreased appetite, G4 [1]: 0 n (%)
- Treatment-related AE: Dermatitis acneiform, G1 [1]: 4 (15) n (%)
- Treatment-related AE: Dermatitis acneiform, G2 [1]: 1 (4) n (%)
- Treatment-related AE: Dermatitis acneiform, G3 [1]: 1 (4) n (%)
- Treatment-related AE: Dermatitis acneiform, G4 [1]: 0 n (%)
- Treatment-related AE: Diarrhea, G1 [1]: 2 (8) n (%)
- Treatment-related AE: Diarrhea, G2 [1]: 7 (27) n (%)
- Treatment-related AE: Diarrhea, G3 [1]: 0 n (%)
- Treatment-related AE: Diarrhea, G4 [1]: 0 n (%)
- Treatment-related AE: Dry skin, G1 [1]: 4 (15) n (%)
- Treatment-related AE: Dry skin, G2 [1]: 0 n (%)
- Treatment-related AE: Dry skin, G3 [1]: 1 (4) n (%)
- Treatment-related AE: Dry skin, G4 [1]: 0 n (%)
- Treatment-related AE: Encephalopathy, G1 [1]: 0 n (%)
- Treatment-related AE: Encephalopathy, G2 [1]: 0 n (%)
- Treatment-related AE: Encephalopathy, G3 [1]: 0 n (%)
- Treatment-related AE: Encephalopathy, G4 [1]: 0 n (%)
- Treatment-related AE: Erythema, G1 [1]: 2 (8) n (%)
- Treatment-related AE: Erythema, G2 [1]: 0 n (%)
- Treatment-related AE: Erythema, G3 [1]: 0 n (%)
- Treatment-related AE: Erythema, G4 [1]: 0 n (%)
- Treatment-related AE: Fatigue, G1 [1]: 6 (23) n (%)
- Treatment-related AE: Fatigue, G2 [1]: 0 n (%)
- Treatment-related AE: Fatigue, G3 [1]: 0 n (%)
- Treatment-related AE: Fatigue, G4 [1]: 0 n (%)
- Treatment-related AE: Headache, G1 [1]: 3 (12) n (%)
- Treatment-related AE: Headache, G2 [1]: 2 (8) n (%)
- Treatment-related AE: Headache, G3 [1]: 0 n (%)
- Treatment-related AE: Headache, G4 [1]: 0 n (%)
- Treatment-related AE: Nausea, G1 [1]: 4 (15) n (%)
- Treatment-related AE: Nausea, G2 [1]: 0 n (%)
- Treatment-related AE: Nausea, G3 [1]: 0 n (%)
- Treatment-related AE: Nausea, G4 [1]: 0 n (%)
- Treatment-related AE: Paronychia, G1 [1]: 2 (8) n (%)
- Treatment-related AE: Paronychia, G2 [1]: 1 (4) n (%)
- Treatment-related AE: Paronychia, G3 [1]: 1 (4) n (%)
- Treatment-related AE: Paronychia, G4 [1]: 0 n (%)
- Treatment-related AE: Rash, G1 [1]: 2 (8) n (%)
- Treatment-related AE: Rash, G2 [1]: 0 n (%)
- Treatment-related AE: Rash, G3 [1]: 0 n (%)
- Treatment-related AE: Rash, G4 [1]: 0 n (%)
- Treatment-related AE: Transaminases increased, G1 [1]: 0 n (%)
- Treatment-related AE: Transaminases increased, G2 [1]: 0 n (%)
- Treatment-related AE: Transaminases increased, G3 [1]: 1 (4) n (%)
- Treatment-related AE: Transaminases increased, G4 [1]: 0 n (%)
- Treatment-related AE: Vomiting, G1 [1]: 2 (8) n (%)
- Treatment-related AE: Vomiting, G2 [1]: 0 n (%)
- Treatment-related AE: Vomiting, G3 [1]: 0 n (%)
- Treatment-related AE: Vomiting, G4 [1]: 0 n (%)
- Treatment-related AE: Weight increased, G1 [1]: 0 n (%)
- Treatment-related AE: Weight increased, G2 [1]: 0 n (%)
- Treatment-related AE: Weight increased, G3 [1]: 0 n (%)
- Treatment-related AE: Weight increased, G4 [1]: 0 n (%)
- Any treatment-related AE, G1 [2]: 7 (39) n (%)
- Any treatment-related AE, G2 [2]: 5 (28) n (%)
- Any treatment-related AE, G3 [2]: 4 (22) n (%)
- Any treatment-related AE, G4 [2]: 0 n (%)
- Treatment-related AE: ALT increased, G1 [2]: 1 (6) n (%)
- Treatment-related AE: ALT increased, G2 [2]: 0 n (%)
- Treatment-related AE: ALT increased, G3 [2]: 0 n (%)
- Treatment-related AE: ALT increased, G4 [2]: 0 n (%)
- Treatment-related AE: AST increased, G1 [2]: 1 (6) n (%)
- Treatment-related AE: AST increased, G2 [2]: 0 n (%)
- Treatment-related AE: AST increased, G3 [2]: 0 n (%)
- Treatment-related AE: AST increased, G4 [2]: 0 n (%)
- Treatment-related AE: Abdominal pain, G1 [2]: 4 (22) n (%)
- Treatment-related AE: Abdominal pain, G2 [2]: 0 n (%)
- Treatment-related AE: Abdominal pain, G3 [2]: 0 n (%)
- Treatment-related AE: Abdominal pain, G4 [2]: 0 n (%)
- Treatment-related AE: Anemia, G1 [2]: 1 (6) n (%)
- Treatment-related AE: Anemia, G2 [2]: 0 n (%)
- Treatment-related AE: Anemia, G3 [2]: 0 n (%)
- Treatment-related AE: Anemia, G4 [2]: 0 n (%)
- Treatment-related AE: Asthenia, G1 [2]: 0 n (%)
- Treatment-related AE: Asthenia, G2 [2]: 0 n (%)
- Treatment-related AE: Asthenia, G3 [2]: 0 n (%)
- Treatment-related AE: Asthenia, G4 [2]: 0 n (%)
- Treatment-related AE: Blood CPK increased, G1 [2]: 0 n (%)
- Treatment-related AE: Blood CPK increased, G2 [2]: 1 (6) n (%)
- Treatment-related AE: Blood CPK increased, G3 [2]: 0 n (%)
- Treatment-related AE: Blood CPK increased, G4 [2]: 0 n (%)
- Treatment-related AE: Chorioretinopathy, G1 [2]: 0 n (%)
- Treatment-related AE: Chorioretinopathy, G2 [2]: 0 n (%)
- Treatment-related AE: Chorioretinopathy, G3 [2]: 0 n (%)
- Treatment-related AE: Chorioretinopathy, G4 [2]: 0 n (%)
- Treatment-related AE: Constipation, G1 [2]: 3 (17) n (%)
- Treatment-related AE: Constipation, G2 [2]: 0 n (%)
- Treatment-related AE: Constipation, G3 [2]: 0 n (%)
- Treatment-related AE: Constipation, G4 [2]: 0 n (%)
- Treatment-related AE: Decreased appetite, G1 [2]: 2 (11) n (%)
- Treatment-related AE: Decreased appetite, G2 [2]: 0 n (%)
- Treatment-related AE: Decreased appetite, G3 [2]: 1 (6) n (%)
- Treatment-related AE: Decreased appetite, G4 [2]: 0 n (%)
- Treatment-related AE: Dermatitis acneiform, G1 [2]: 0 n (%)
- Treatment-related AE: Dermatitis acneiform, G2 [2]: 0 n (%)
- Treatment-related AE: Dermatitis acneiform, G3 [2]: 0 n (%)
- Treatment-related AE: Dermatitis acneiform, G4 [2]: 0 n (%)
- Treatment-related AE: Diarrhea, G1 [2]: 8 (44) n (%)
- Treatment-related AE: Diarrhea, G2 [2]: 1 (6) n (%)
- Treatment-related AE: Diarrhea, G3 [2]: 0 n (%)
- Treatment-related AE: Diarrhea, G4 [2]: 0 n (%)
- Treatment-related AE: Dry skin, G1 [2]: 2 (11) n (%)
- Treatment-related AE: Dry skin, G2 [2]: 2 (11) n (%)
- Treatment-related AE: Dry skin, G3 [2]: 0 n (%)
- Treatment-related AE: Dry skin, G4 [2]: 0 n (%)
- Treatment-related AE: Encephalopathy, G1 [2]: 0 n (%)
- Treatment-related AE: Encephalopathy, G2 [2]: 0 n (%)
